bIAP activator – intestinal alkaline phosphatase (bovine) activation; purified bovine IAP, CDP-star luminescence, 30 min; active compounds read high; fold of DMSO-control signal, blank-subtracted; activation factor at 20 µM; 200,000 compounds, 0.17% hits; AID 1016;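 active = activation factor of 2 or more at 20 µM, a signal rise over negative controls twice the positive control's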
mIAP inh – blocks mouse intestinal alkaline phosphatase. inhibition, % at 10 µM. 330,000 compounds, 0.2% hits. purified mouse IAP, CDP-Star luminescence, 30 min;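 active = inhibition of at least 40% at 10 µM in the primary screen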;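 note: plate controls were DMSO with enzyme for no effect and no enzyme wells for full effect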
bIAP inh – intestinal alkaline phosphatase (bovine) inhibition; purified bovine IAP, CDP-star luminescence, 30 min; inhibition, % at 20 µM; 190,000 tested, under 10 active; AID 1019;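 active = over 50% inhibition of intestinal alkaline phosphatase at 20 µM in the single-dose screen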
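System: purified bovine intestinal alkaline phosphatase (IAP) enzyme; Input: IAP diluted 1/65,000,000 in the well; Measured by: CDP-star luminescence signal; Compound dosing: 20 µM single dose; Incubation: 30 min reaction at room temperature.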
mIAP act – mouse IAP activation | muIAP, CDP-Star luminescence, 30 min; active compounds read high; 1 = vehicle-only enzyme signal, 0 = enzyme-free wells | activation factor at 10 µM | 330,000 compounds, 0.24% hits;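 active = activation factor of at least 2 at 20 µM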
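Assay system: mouse IAP enzyme; Reagent: CDP-Star chemiluminescent phosphatase substrate; Compound: DMSO-dissolved test compounds; Incubation: 30 min, room temperature; Technique: luminescence from enzymatic CDP-Star hydrolysis; Controls: DMSO-only wells and no-enzyme negative control.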
hIAP inh – blocks human intestinal alkaline phosphatase; P09923; purified IAP, CDP-Star luminescence, 30 min; inhibition, % at 10 µM; 330,000 compounds, 0.12% hits;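 active = inhibition reaching a set limit with compound at 10 µM in the primary screen, cut at about 35% in these data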;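 note: plate controls were DMSO wells with enzyme for no effect and no-enzyme buffer wells for full effect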
Target sequence (P09923 whole entry, looked up): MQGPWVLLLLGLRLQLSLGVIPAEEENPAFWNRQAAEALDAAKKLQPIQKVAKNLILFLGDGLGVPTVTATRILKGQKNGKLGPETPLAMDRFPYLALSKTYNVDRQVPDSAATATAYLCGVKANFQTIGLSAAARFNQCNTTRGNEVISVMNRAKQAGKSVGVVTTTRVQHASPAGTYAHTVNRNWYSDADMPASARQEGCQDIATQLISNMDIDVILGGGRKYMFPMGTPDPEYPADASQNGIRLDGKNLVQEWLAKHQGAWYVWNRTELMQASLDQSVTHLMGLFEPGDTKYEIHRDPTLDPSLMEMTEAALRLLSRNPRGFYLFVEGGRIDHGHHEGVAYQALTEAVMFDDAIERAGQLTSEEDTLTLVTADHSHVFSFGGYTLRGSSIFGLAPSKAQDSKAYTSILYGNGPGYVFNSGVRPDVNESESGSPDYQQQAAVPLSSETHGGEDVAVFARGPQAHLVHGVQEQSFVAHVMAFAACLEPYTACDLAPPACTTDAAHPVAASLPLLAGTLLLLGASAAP
hIAP activ – human IAP activation; 330,000 compounds, 0.16% hits; P09923; purified human IAP, CDP-Star luminescence, 30 min; active compounds read high; 1 = vehicle-only enzyme, 0 = enzyme-free background; activation factor at 10 µM;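 active = activation factor of the enzyme at least 2-fold when tested at 20 µM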
The depositor's hits bear a star; i = inactive; nt = not tested or not shown. Shown are actives, neighbours in structure and some others; about 0.77% of the full set was active somewhere.

SMILES | bIAP activator | mIAP inh | bIAP inh | mIAP act | hIAP inh | hIAP activ
COc1ccc(CN(CCN)C2CC(C)N(C)CC2C)cc1 (centres undefined) | nt | 1 | nt | 0.99 | -16 | 1.2
Cn1c(/C=N/Nc2nc3ccccc3[nH]2)nc2ccccc21 | 0.9 | 42* | 14 | 0.58 | -16 | 1.2
CC(Sc1nnc(-c2ccccc2F)o1)C(=O)Nc1ccc(N2CCOCC2)cc1 (centres undefined) | nt | 1 | nt | 0.99 | -31 | 1.3
O=C(Nc1cccc(Cl)c1)C1C2CCC3C(CCC21)C3(Cl)Cl (centres undefined) | 0.9 | -188 | 14 | 2.9* | 10 | 0.9
Cc1ccc(NC(=O)Cc2csc(-c3ccccc3)n2)cc1F | 1 | -2 | -2 | 1 | 36* | 0.65
CCN(CCNC(=O)C1CCN(Cc2nc(-c3ccc(Cl)cc3)oc2C)CC1)c1ccccc1 | 1.6 | -35 | -60 | 1.4 | 13 | 0.87
O=C(Nc1ccc2ccccc2c1)c1cn(-c2ccccc2)nc1-c1cccs1 | 1 | -114 | -2 | 2.1* | 13 | 0.87
C[C@H](CO)N1C[C@H](C)[C@@H](CN(C)S(=O)(=O)c2ccccc2)Oc2ccc(NC(=O)Nc3ccc4c(c3)OCO4)cc2C1=O | nt | -159 | nt | 2.6* | -2 | 1
S=C(NCc1cccnc1)Nc1cc(Cl)cc(Cl)c1 | nt | -109 | nt | 2.1* | 8 | 0.92
CCN(CC)S(=O)(=O)c1ccc(N2CCN(C)CC2)c(NC(=O)Nc2ccc(C)cc2)c1 | nt | -101 | nt | 2* | -77 | 1.8
CCC(C)(C)NC(=O)C(c1cccc(OC)c1)N(C(=O)c1ccn[nH]1)c1cccc(OC)c1 (centres undefined) | 0.7 | -16 | 27 | 1.2 | -60 | 1.6
CCN(CC)C(=O)COc1ccc(S(=O)(=O)N2CCCC2)cc1 | nt | 4 | nt | 0.96 | -11 | 1.1
Cn1nc(CC(=O)NC2CCCCCCCCCCC2)c2ccccc2c1=O | 2.3* | -7 | -129 | 1.1 | 18 | 0.82
Cc1cc(OCCCCn2ccnc2)cc(C)c1Cl | 16* | 4 | i | 0.96 | -15 | 1.1
O=c1[nH]nc(-c2ccc(F)cc2)cc1Cc1cccs1 | nt | 8 | nt | 0.92 | 2 | 0.97
O=C(Nc1ccc(F)cc1)C1CCCCC1 | 1.1 | 1 | -6 | 0.99 | -11 | 1.1
O=C(Nc1ccccc1)NC1(C(=O)N2CCN(C(=O)c3ccco3)CC2)CCCCC1 | 6.3* | -16 | i | 1.2 | -4 | 1
COC(=O)CN=Cc1c(O)n(-c2ccc(Cl)cn2)c(=O)c2ccccc12 | 1.1 | -3 | -6 | 1 | -4 | 1
N#CC(=Cc1ccc(O)cc1)C(N)=C(C#N)C#N | nt | 17 | nt | 0.83 | 15 | 0.85
Cn1c(N)c(C(=O)COC(=O)c2ccc(OC(F)F)cc2)c(=O)n(C)c1=O | nt | -10 | nt | 1.1 | 4 | 0.96
CCn1cc(/C=N\NC(=O)c2ccc3c(c2)c(C)c(C)n3Cc2ccccc2)c(C)n1 | 4.2* | -73 | -325 | 1.7 | 8 | 0.93
COc1ccc([C@H]2CC(=O)c3c(O)cc(O)cc3O2)cc1O | nt | 8 | nt | 0.92 | -8 | 1.1
COc1ccc(-c2csc(=Nc3ccccc3)n2CCO)cc1 | 2* | 9 | -95 | 0.91 | -3 | 1
Cc1cc2cc(CNC(=S)NCc3ccccc3)ccc2n1C | 0.9 | -129 | 7 | 2.3* | -4 | 1
COc1ccccc1NC(=S)NC(=O)/C=C/c1ccco1 | 1 | 42* | 5 | 0.58 | 9 | 0.91
O=C(NCC1CCN(c2ccc(S(=O)(=O)N3CCOCC3)cc2)CC1)Nc1ccccc1 | nt | -111 | nt | 2.1* | -43 | 1.4
Cc1nn(-c2ccccc2)c(C)c1/C=C/C(=O)OCC(=O)Nc1ncc(Cl)cc1Cl | 11* | -11 | i | 1.1 | 5 | 0.95
CCOC(=O)/C(N=Nc1sc(C(=O)OCC)c(C)c1C(=O)OCC)=C(\C)O | 0.8 | 12 | 19 | 0.88 | 16 | 0.83
CCOC(=O)c1sc(NC(=O)Nc2cccc(Cl)c2)cc1C | 1 | -104 | -1 | 2* | -12 | 1.1
COc1ccc(C2=NN(C(=O)c3ccccc3)C(c3ccc(OC)c(OC)c3)C2)c(OC(C)=O)c1 (centres undefined) | nt | -5 | nt | 1 | -12 | 1.1

Screening results (PubChem BioAssay)
